≈ marks a conversion by molar mass, not a printed value. Where a SMILES comes first, the peptide text is derived from it. [ ]: non-standard residue; d: D form. Dap = NC[C@H](N)C(=O)O
Tests used:
Acinetobacter baumannii [1] = assay: Antibacterial activity against Acinetobacter baumannii isolate 9383370 measured after 24 hrs by microtiter dilution method; assay type: functional; details: isolate 9383370, 24 h
How it was run: (§1)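 Broth microdilution in Mueller-Hinton (MH) medium. […] Plates were incubated 24 h at 37 °C. MIC was the lowest peptide concentration that inhibited growth, based on three sets of replicates.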

Acinetobacter baumannii [2] = assay: Antibacterial activity against Acinetobacter baumannii isolate 1007660 measured after 24 hrs by microtiter dilution method; assay type: functional; details: isolate 1007660, 24 h; how it was run: as §1
Acinetobacter baumannii [3] = assay: Antibacterial activity against polymyxin B/colistin-resistant Acinetobacter baumannii M89941 measured after 24 hrs by microtiter dilution method; assay type: functional; details: M89941, 24 h; how it was run: as §1
Acinetobacter baumannii [4] = assay: Antibacterial activity against Acinetobacter baumannii 649 measured after 24 hrs in presence of 25% human serum by microtiter dilution method; assay type: functional; details: Acinetobacter baumannii, 649, 24 h
How it was run: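 Blood strain 649 was tested by MH broth microdilution with and without 25% (v/v) human serum added to the medium. The test used a final inoculum of 5 × 10^5 cfu/mL and incubation at 37 °C. The ratio is the MIC in serum over the MIC in MH alone.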

Acinetobacter baumannii [5] = assay: Antibacterial activity against Acinetobacter baumannii isolate 1018887 measured after 24 hrs by microtiter dilution method; assay type: functional; details: isolate 1018887, 24 h; how it was run: as §1
Acinetobacter baumannii [6] = assay: Antibacterial activity against Acinetobacter baumannii isolate 1010282 measured after 24 hrs by microtiter dilution method; assay type: functional; details: isolate 1010282, 24 h; how it was run: as §1
Acinetobacter baumannii [7] = assay: Antibacterial activity against polymyxin B/colistin-resistant Acinetobacter baumannii M89955 measured after 24 hrs by microtiter dilution method; assay type: functional; details: M89955, 24 h; how it was run: as §1
Acinetobacter baumannii [8] = assay: Antibacterial activity against Acinetobacter baumannii isolate 965463 measured after 24 hrs by microtiter dilution method; assay type: functional; details: isolate 965463, 24 h; how it was run: as §1
Acinetobacter baumannii [9] = assay: Antibacterial activity against polymyxin B/colistin-resistant Acinetobacter baumannii M89949 measured after 24 hrs by microtiter dilution method; assay type: functional; details: M89949, 24 h; how it was run: as §1
Acinetobacter baumannii [10] = assay: Antibacterial activity against Acinetobacter baumannii isolate 964304 measured after 24 hrs by microtiter dilution method; assay type: functional; details: isolate 964304, 24 h; how it was run: as §1
Acinetobacter baumannii [11] = assay: Antibacterial activity against Acinetobacter baumannii isolate 1010245 measured after 24 hrs by microtiter dilution method; assay type: functional; details: isolate 1010245, 24 h; how it was run: as §1
Acinetobacter baumannii [12] = assay: Antibacterial activity against Acinetobacter baumannii isolate 1021371 measured after 24 hrs by microtiter dilution method; assay type: functional; details: isolate 1021371, 24 h; how it was run: as §1
Acinetobacter baumannii [13] = assay: Antibacterial activity against Acinetobacter baumannii isolate 963659 measured after 24 hrs by microtiter dilution method; assay type: functional; details: isolate 963659, 24 h; how it was run: as §1
[14] = Therapeutic index, ratio of HC50 for human RBC to MIC for polymyxin B/colistin-resistant Acinetobacter baumannii M89955; assay type: toxicity; details: human red blood cells, read-out: TI
How it was run: (§2)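 T.I. = HC50/MIC. For HC50, peptide (quantified by amino acid analysis) was two-fold serially diluted over 12 concentrations up to 1000 μg/mL. It was incubated with 1% fresh human erythrocytes in PBS, pH 7.4, for 18 h at 37 °C. After 800g centrifugation, hemoglobin was read at 570 nm against water (100%) and no-peptide (0%) controls. HC50 came from a lysis-versus-concentration plot, average of 3 replicates.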

[15] = Therapeutic index, ratio of HC50 for human RBC to MIC for polymyxin B/colistin-resistant Acinetobacter baumannii M89963; assay type: toxicity; details: human red blood cells, read-out: TI; how it was run: as §2
Acinetobacter baumannii [16] = assay: Antibacterial activity against Acinetobacter baumannii isolate 1002956 measured after 24 hrs by microtiter dilution method; assay type: functional; details: isolate 1002956, 24 h; how it was run: as §1
[17] = Therapeutic index, ratio of HC50 for human RBC to MIC for polymyxin B/colistin-resistant Acinetobacter baumannii M89949; assay type: toxicity; details: human red blood cells, read-out: TI; how it was run: as §2
[18] = Therapeutic index, ratio of HC50 for human RBC to MIC for polymyxin B/colistin-resistant Acinetobacter baumannii M89953; assay type: toxicity; details: human red blood cells, read-out: TI; how it was run: as §2
Acinetobacter baumannii [19] = assay: Antibacterial activity against Acinetobacter baumannii 649 measured after 24 hrs by microtiter dilution method; assay type: functional; details: Acinetobacter baumannii, 649, 24 h; how it was run: as §1
Acinetobacter baumannii [20] = assay: Antibacterial activity against Acinetobacter baumannii isolate 963618 measured after 24 hrs by microtiter dilution method; assay type: functional; details: isolate 963618, 24 h; how it was run: as §1
[21] = Therapeutic index, ratio of HC50 for human RBC to MIC for polymyxin B/colistin-resistant Acinetobacter baumannii M89951; assay type: toxicity; details: human red blood cells, read-out: TI; how it was run: as §2
Acinetobacter baumannii [22] = assay: Antibacterial activity against Acinetobacter baumannii isolate 1001611 measured after 24 hrs by microtiter dilution method; assay type: functional; details: isolate 1001611, 24 h; how it was run: as §1
Acinetobacter baumannii [23] = assay: Antibacterial activity against Acinetobacter baumannii isolate 968886 measured after 24 hrs by microtiter dilution method; assay type: functional; details: isolate 968886, 24 h; how it was run: as §1
[24] = Therapeutic index, ratio of HC50 for human RBC to MIC for polymyxin B/colistin-resistant Acinetobacter baumannii M89941; assay type: toxicity; details: human red blood cells, read-out: TI; how it was run: as §2
Acinetobacter baumannii [25] = assay: Antibacterial activity against polymyxin B/colistin-resistant Acinetobacter baumannii M89951 measured after 24 hrs by microtiter dilution method; assay type: functional; details: M89951, 24 h; how it was run: as §1
Acinetobacter baumannii [26] = assay: Antibacterial activity against Acinetobacter baumannii isolate 952654 measured after 24 hrs by microtiter dilution method; assay type: functional; details: isolate 952654, 24 h; how it was run: as §1
Acinetobacter baumannii [27] = assay: Antibacterial activity against Acinetobacter baumannii isolate 1017395 measured after 24 hrs by microtiter dilution method; assay type: functional; details: isolate 1017395, 24 h; how it was run: as §1
Acinetobacter baumannii [28] = assay: Antibacterial activity against Acinetobacter baumannii isolate 977751 measured after 24 hrs by microtiter dilution method; assay type: functional; details: isolate 977751, 24 h; how it was run: as §1
Acinetobacter baumannii [29] = assay: Antibacterial activity against Acinetobacter baumannii isolate 981650 measured after 24 hrs by microtiter dilution method; assay type: functional; details: isolate 981650, 24 h; how it was run: as §1
Acinetobacter baumannii [30] = assay: Antibacterial activity against polymyxin B/colistin-resistant Acinetobacter baumannii M89953 measured after 24 hrs by microtiter dilution method; assay type: functional; details: M89953, 24 h; how it was run: as §1
[31] = Therapeutic index, ratio of HC50 for human RBC to MIC for polymyxin B/colistin-resistant Acinetobacter baumannii M89952; assay type: toxicity; details: human red blood cells, read-out: TI; how it was run: as §2
Acinetobacter baumannii [32] = assay: Antibacterial activity against polymyxin B/colistin-resistant Acinetobacter baumannii M89963 measured after 24 hrs by microtiter dilution method; assay type: functional; details: M89963, 24 h; how it was run: as §1
[33] = Hemolytic activity against human RBC measured after 18 hrs by spectrophotometric method; assay type: ADME, cell-based, Erythrocyte; details: human red blood cells (erythrocytes)
How it was run: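 Peptide (amount by amino acid analysis), two-fold serial dilutions at 12 concentrations up to 1000 μg/mL, with 1% human erythrocytes in PBS pH 7.4, 37 °C, 18 h. Unlysed cells removed by centrifugation (800g); hemoglobin read at 570 nm. Water-lysed cells = 100%, no-peptide cells = 0%. HC50 from plot of % lysis vs concentration (μM), average of 3 replicates.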

Acinetobacter baumannii [34] = assay: Antibacterial activity against Acinetobacter baumannii isolate 1035794 measured after 24 hrs by microtiter dilution method; assay type: functional; details: isolate 1035794, 24 h; how it was run: as §1
Acinetobacter baumannii [35] = assay: Antibacterial activity against Acinetobacter baumannii isolate 961997 measured after 24 hrs by microtiter dilution method; assay type: functional; details: isolate 961997, 24 h; how it was run: as §1
Acinetobacter baumannii [36] = assay: Antibacterial activity against polymyxin B/colistin-resistant Acinetobacter baumannii M89952 measured after 24 hrs by microtiter dilution method; assay type: functional; details: M89952, 24 h; how it was run: as §1
Acinetobacter baumannii [37] = assay: Antibacterial activity against Acinetobacter baumannii isolate 1035166 measured after 24 hrs by microtiter dilution method; assay type: functional; details: isolate 1035166, 24 h; how it was run: as §1

Work on CC(=O)N[C@H](CCCCN)C(=O)N[C@H](CC(C)C)C(=O)N[C@@H](CN)C(=O)N[C@H](CO)C(=O)N[C@H](CC(C)C)C(=O)N[C@H](CC(C)C)C(=O)N[C@@H](CN)C(=O)N[C@@H](C(=O)N[C@H](CC(C)C)C(=O)N[C@H](CO)C(=O)N[C@@H](CN)C(=O)N[C@H](C)C(=O)N[C@H](CCCCN)C(=O)N[C@H](C)C(=O)N[C@H](C)C(=O)N[C@H](CCCCN)C(=O)N[C@H](CC(C)C)C(=O)N[C@@H](CN)C(=O)N[C@@H](C(=O)N[C@H](CC(C)C)C(=O)N[C@H](CC(C)C)C(=O)N[C@@H](CN)C(=O)N[C@H](C)C(=O)N[C@H](CC(C)C)C(=O)N[C@H](CO)C(=O)N[C@@H](CN)C(N)=O)[C@H](C)O)[C@H](C)O (Ac-[dK][dL][Dap][dS][dL][dL][Dap][dT][dL][dS][Dap][dA][dK][dA][dA][dK][dL][Dap][dT][dL][dL][Dap][dA][dL][dS][Dap]-NH2) yielded an MIC (Acinetobacter baumannii [1]) of 0.8 µM (≈ 2.09 µg/mL), an MIC (Acinetobacter baumannii [2]) of 0.8 µM (≈ 2.09 µg/mL) and an MIC (Acinetobacter baumannii [3]) of 0.8 µM (≈ 2.09 µg/mL). It also gave an MIC (Acinetobacter baumannii [4]) of 3 µM, an MIC (Acinetobacter baumannii [5]) of 0.8 µM (≈ 2.09 µg/mL) and an MIC (Acinetobacter baumannii [6]) of 0.8 µM (≈ 2.09 µg/mL). For the same compound, the MIC (Acinetobacter baumannii [7]) was 0.8 µM (≈ 2.09 µg/mL), the MIC (Acinetobacter baumannii [8]) was 1.5 µM (≈ 3.92 µg/mL) and the MIC (Acinetobacter baumannii [9]) was 0.8 µM (≈ 2.09 µg/mL). It also gave an MIC (Acinetobacter baumannii [10]) of 1.5 µM (≈ 3.92 µg/mL), an MIC (Acinetobacter baumannii [11]) of 0.8 µM (≈ 2.09 µg/mL) and an MIC (Acinetobacter baumannii [12]) of 1.5 µM (≈ 3.92 µg/mL). For the same compound, the MIC (Acinetobacter baumannii [13]) was 1.5 µM (≈ 3.92 µg/mL), the selectivity ratio [14] was over 957 and the selectivity ratio [15] was over 957. The MIC (Acinetobacter baumannii [16]) was 0.8 µM (≈ 2.09 µg/mL), the selectivity ratio [17] was over 957 and the selectivity ratio [18] was over 957. It also gave an MIC (Acinetobacter baumannii [19]) of 0.8 µM (≈ 2.09 µg/mL), an MIC (Acinetobacter baumannii [20]) of 0.8 µM (≈ 2.09 µg/mL) and a selectivity ratio [21] of over 957. It also gave an MIC (Acinetobacter baumannii [22]) of 0.4 µM (≈ 1.05 µg/mL), an MIC (Acinetobacter baumannii [23]) of 1.5 µM (≈ 3.92 µg/mL) and a selectivity ratio [24] of over 957. It also gave an MIC (Acinetobacter baumannii [25]) of 3 µM (≈ 7.84 µg/mL), an MIC (Acinetobacter baumannii [26]) of 1.5 µM (≈ 3.92 µg/mL) and an MIC (Acinetobacter baumannii [27]) of 1.5 µM (≈ 3.92 µg/mL). It also gave an MIC (Acinetobacter baumannii [28]) of 0.8 µM (≈ 2.09 µg/mL), an MIC (Acinetobacter baumannii [29]) of 0.8 µM (≈ 2.09 µg/mL) and an MIC (Acinetobacter baumannii [30]) of 3 µM (≈ 7.84 µg/mL). For the same compound, the selectivity ratio [31] was over 957, the MIC (Acinetobacter baumannii [32]) was 1.5 µM (≈ 3.92 µg/mL) and the HC50 at 18 h [33] was over 1.15 mM. It also gave an MIC (Acinetobacter baumannii [34]) of 0.8 µM (≈ 2.09 µg/mL), an MIC (Acinetobacter baumannii [35]) of 1.5 µM (≈ 3.92 µg/mL) and an MIC (Acinetobacter baumannii [36]) of 0.8 µM (≈ 2.09 µg/mL). For the same compound, the MIC (Acinetobacter baumannii [37]) was 0.8 µM (≈ 2.09 µg/mL).

— ChEMBL document CHEMBL4339192, “De Novo Designed Amphipathic α-Helical Antimicrobial Peptides Incorporating Dab and Dap Residues on the Polar Face To Treat the Gram-Negative Pathogen, Acinetobacter baumannii” (J Med Chem, 2019)
